# A selection: hits, their analogues and other compounds. The true share with any hit is near 4.6%.
# NCF1 inh: p47phox/p22phox peptide binding inhibitors, primary screen, biochemical, uHTS, NADPH oxidase regulatory subunit | Neutrophil cytosol factor 1 (Homo sapiens), P14598 | fluorescence polarization, 2 h | inhibition, % at 24.7 µM | 220,000 tested, 0.53% active | AID 1274, 2008;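 active means inhibition above about 30%, limit read from the data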;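 further: 0% = p47phox with labelled peptide and 100% = labelled peptide alone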
# Hck Nef HTS: inhibitors of Nef-activated human Hck kinase, primary screen, biochemical, Z-Lyte FRET, 384-well, Hck-YEEI; Tyrosine-protein kinase HCK (Homo sapiens), P08631; AID 463187, 2010; inhibition, % at 20 µM; 220,000 tested, 0.68% active; Recombinant Hck-YEEI plus Nef, Z-Lyte FRET kinase assay;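 active means Hck-Nef kinase inhibition above about 50%, limit read from the data; inactive means inhibition below that limit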;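 further: 0% = DMSO with Hck plus Nef and 100% = Hck alone without Nef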
# Target sequence (P08631 whole entry, looked up): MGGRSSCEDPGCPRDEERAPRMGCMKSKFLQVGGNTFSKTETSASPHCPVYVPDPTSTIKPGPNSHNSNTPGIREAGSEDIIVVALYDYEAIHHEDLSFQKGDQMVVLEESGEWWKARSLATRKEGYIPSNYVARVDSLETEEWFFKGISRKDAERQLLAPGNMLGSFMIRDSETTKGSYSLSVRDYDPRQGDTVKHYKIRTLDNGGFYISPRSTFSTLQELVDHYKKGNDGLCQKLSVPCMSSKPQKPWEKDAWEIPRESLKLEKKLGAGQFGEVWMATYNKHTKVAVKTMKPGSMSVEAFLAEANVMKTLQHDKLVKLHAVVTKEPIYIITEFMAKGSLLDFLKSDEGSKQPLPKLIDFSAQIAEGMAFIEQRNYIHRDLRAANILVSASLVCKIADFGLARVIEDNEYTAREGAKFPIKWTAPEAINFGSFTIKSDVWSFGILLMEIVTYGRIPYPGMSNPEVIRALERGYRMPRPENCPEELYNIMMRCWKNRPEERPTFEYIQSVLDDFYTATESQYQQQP
# WT yeast gro inh: growth inhibition of WT strain, primary screen, mitochondrial fusion inhibitor project, WT and mutant strains, chemical genetic; mitochondrial fusion phenotypic screen; inhibition, % at 10 µM; 190,000 tested, 2.1% active; AID 1362, 2008; in the data active means inhibition above about 58%; tested in S. cerevisiae
# RAM inhibit: inhibitors of the yeast RAM network, primary screen, dse1pr::URA3 reporter, 5-FOA selection; S. cerevisiae dse1pr::URA3 reporter, 5-FOA growth OD615, 2 d; analog-sensitive cbk1-as2 kinase mutant strain; inhibition, % at 50 µM; 190,000 tested, 1.8% active;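 active means inhibition above a set limit, 3 SD over mean compound inhibition, cut at about 8.4% in these data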;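 further: 0% = DMSO-only wells with no growth and 100% = 10 µM 1-NA-PP1 full growth; inhibition rescues growth on 5-FOA so higher OD means more RAM inhibition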
# Biofilm kill mix: clotrimazole potentiators killing C. albicans biofilm, primary screen, 4-compound mixtures | C. albicans biofilm persisters + clotrimazole, fluorescence viability; primary screen in compound mixtures of four per well | inhibition, % at 7.6 µM | 120,000 tested, 0.02% active | AID 1242, 2008;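 active means inhibition above 30.3% in the primary screen of four-compound pools, then above 30% when the compound was retested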;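 further: compounds exposed to preformed 24 h biofilms for 48 h; 0% = untreated biofilm control and 100% = clotrimazole plus chlorhexidine kill blank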
#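 Assay system: C. albicans biofilms / Medium: RPMI/MOPS medium, pH 7.0 / Schedule: biofilm formation 24 h, compound exposure 48 h, 37 °C / Measured by: Alamar Blue fluorescence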
# Arbovirus inh: antivirals against arbovirus infection, primary screen, cell-based, full library, 10K replicate subset; inhibition, % at 10 µM; AID 1251, 2008; arbovirus infection cell-based antiviral screen; 200,000 tested, 0.37% active; in the data active means inhibition above about 30%
# Active calls of the source: *; . = no result shown.
SMILES,NCF1 inh,Hck Nef HTS,WT yeast gro inh,RAM inhibit,Biofilm kill mix,Arbovirus inh
CCOC(=O)Cc1nnc(Nc2ccc(C)cc2C)c2ccccc12,5.2,1.1,-6.2,0.0,11.7,-7.4
O=C(CSc1nc2nn(-c3ccccc3)c(=O)c-2c2n1CCCCC2)NCCc1ccccc1,2.0,20.8,4.1,0.5,17.2,31.8*
COc1ccc(-c2ccc(-c3noc(C)n3)c(OC)n2)cc1,-7.4,0.2,-0.3,3.8,.,-12.1
Cc1nc(/C(N)=N/OC(=O)c2ccc(Cl)cc2)c(C(F)(F)F)o1,-5.4,8.4,.,.,10.2,.
COc1ccc(N2CCN(C(c3nnnn3CCc3ccccc3)C(C)C)CC2)cc1 (centres undefined),-1.3,1.8,6.2,-0.6,.,-0.3
CCCCCCc1cc2cc(-c3nnc(-c4ccccc4O)o3)c(=O)oc2cc1O,-1.1,-17.3,-0.2,1.9,.,22.4
c1ccc(CNc2nc(NCc3ccccc3)c3ccccc3n2)cc1,88.1*,-179.3,.,.,23.0,.
O=C(CSc1nnc(COc2ccccc2)o1)N1CCN(c2ccccc2)CC1,-20.7,9.6,-22.4,3.2,13.5,-18.3
CCOC(=O)c1sc(Nc2ccccc2)nc1C,1.1,0.3,-3.5,2.8,.,-5.7
Cn1nnnc1SC(C(=O)Nc1cccc(C(F)(F)F)c1)c1ccccc1 (centres undefined),-12.7,1.6,15.3,6.8,10.4,9.8
Cc1ccc(NC2(c3nnnn3-c3c(C)cccc3C)CCCCC2)cc1,12.7,-0.3,81.8*,2.1,6.8,5.1
O=C(NCCc1ccccc1)c1n[nH]c2ccccc12,-4.1,3.1,12.5,0.5,0.8,-9.2
c1ccc2c(CSc3ncnc4nc[nH]c34)cccc2c1,-14.5,20.0,65.4*,2.8,11.6,-26.7
CN(C)S(=O)(=O)c1ccc(N2CCCC2)c(C(=O)Nc2nc(-c3ccc(F)c(F)c3)cs2)c1,-23.2,1.9,-4.4,5.9,2.6,-7.7
COc1ccc(NC(=O)c2ccc(-c3ccc([N+](=O)[O-])cc3)o2)cc1,16.1,29.1,2.4,3.0,17.9,-11.8
Cc1oc(-c2ccccc2)cc1C(=O)Nc1cccc(/C=C\C(=O)O)c1,-2.0,0.1,-0.2,8.5*,13.6,3.0
C/C(=N\NC(=O)c1ccccc1[N+](=O)[O-])c1ccc(Br)s1,5.8,3.0,0.2,4.1,16.8,2.5
CCOC(=O)c1ccc(NC(=O)c2ccccc2C)cc1,-3.0,2.3,5.2,0.6,4.6,4.0
CCCCNC(=S)N1CCn2cccc2C1c1ccc(F)cc1 (centres undefined),-6.1,20.9,61.5*,2.7,1.9,-5.7
CC(C)(C)[C@@H]1C=C(C(=O)N2CCN(Cc3ccccc3)CC2)O[C@H](OCc2ccc(CO)cc2)C1,.,-8.2,70.2*,-1.0,9.8,-12.9
CC(=O)C1=C(O)C(=O)N(Cc2cccnc2)C1c1ccccc1Cl (centres undefined),-8.2,1.5,5.6,1.0,.,6.1
CC(C)CNC(=O)C1CCN(c2ccc(S(=O)(=O)N3CCOCC3)cc2[N+](=O)[O-])CC1,-16.4,13.8,.,.,15.6,.
Cc1cccc(/C=C2\CCC(=C3SCCCS3)C2=O)c1,-6.8,1.1,-2.9,9.4*,.,-0.5
Cc1c(N=Nc2c(-c3ccc([N+](=O)[O-])cc3)[nH]n(C(N)=S)c2=O)cccc1[N+](=O)[O-],22.2,16.7,23.3,11.3*,8.1,-7.2
CNC(=S)N(CCc1ccccc1)Cc1cc2cc(OC)c(OC)cc2[nH]c1=O,-5.5,1.1,6.2,1.4,16.9,-0.7
SMILES,NCF1 inh,Hck Nef HTS,WT yeast gro inh,RAM inhibit,Biofilm kill mix,Arbovirus inh
C=CC#CC[N+]1(CC#Cc2ccccc2)CCOCC1,60.6*,-6.0,-2.4,0.7,16.6,11.4
CCOc1ccc(NC(=S)N(Cc2ccc(N(C)C)cc2)Cc2ccco2)cc1,-5.4,-2.5,59.0*,2.4,.,-6.5
CC(C)(C)[C@H]1C=C(C(=O)N2CCN(Cc3ccc4c(c3)OCO4)CC2)O[C@@H](OCc2ccc(CO)cc2)C1,15.8,-2.7,96.8*,-1.4,10.6,-8.9
CCOC(=O)c1cc2c(=O)n3cccc(C)c3nc2n(Cc2ccco2)c1=NC(=O)c1ccccc1,-19.0,5.3,8.8,2.5,.,-6.1
Cc1cccc(NC(=S)N(Cc2ccco2)C(C)c2cccs2)c1 (centres undefined),-9.5,-29.8,72.1*,1.5,16.2,-4.3
COc1ccc(C2c3[nH]c4ccccc4c3CCN2C(=O)Cc2nonc2C)c(F)c1 (centres undefined),-31.5,10.1,.,.,12.6,.
CN(C)S(=O)(=O)c1ccc(NC=O)cc1,-0.3,8.9,11.3,-0.1,4.0,15.0
Cc1nn(C)cc1CN(C)Cc1ccc(OCC(O)CN2CCCCC2)cc1 (centres undefined),-7.6,-6.1,-3.0,1.4,8.1,34.3*
COc1ccc(C(=O)Nc2sc3c(c2C(=O)O)CC(C)(C)OC3)cc1,-12.5,-3.7,-5.2,8.2,17.3,34.2*
O=C1/C(=C\c2ccco2)NC(=S)N1c1ccccc1,-17.8,52.7*,1.5,2.1,4.0,3.5
COc1ccc(CNC(=O)Cn2nnc(-c3ccc(NC(=O)C4CCCCC4)cc3)n2)cc1,-0.1,3.8,-8.5,9.0*,6.0,-24.2
O=C(OCn1ncc(Br)c(Br)c1=O)c1ccc(F)cc1,-5.8,2.4,87.0*,-0.7,.,-37.7
COc1cc(/C=N/N2C(=O)CSC2=S)cc(Br)c1O,-165.7,75.6*,-2.3,0.1,10.2,-1.2
C=CCNC(=O)c1c(Cl)cnn1-c1ccc(C)cc1,6.9,1.3,-3.6,2.7,6.5,0.0
COc1ccc2[nH]c(C)c(CCN(Cc3cccs3)C(=S)Nc3ccc(F)cc3)c2c1,-23.8,-1.0,7.7,1.8,.,10.6
O=C(C1=C[C@@H](c2csc3ccccc23)C[C@@H](OCc2ccc(CO)cc2)O1)N1CCN(Cc2ccc3c(c2)OCO3)CC1,-17.7,-70.1,-6.0,0.0,20.9,-3.9
COc1ccc(-c2csc(NC(=O)c3ccc(OCC(=O)N4CCOCC4)c(OC)c3)n2)cc1,-77.7,1.5,-7.8,5.5,11.7,44.0*
O=C(Nc1ccc(OCC(F)(F)C(F)F)c(C(F)(F)F)c1)c1ccccc1,.,0.5,.,.,.,.
N=C1CCC(=N)c2c1c(O)c1ccccc1c2O,125.0*,16.4,.,.,-9.6,.
CCCCCCc1cc2cc(S(=O)(=O)c3ccc(F)cc3)c(=O)oc2cc1O,-14.3,119.8*,8.0,3.3,4.6,1.9
Nc1ccc2c(c1)OC1(CCCCC1)O2,44.8*,27.0,0.8,-1.1,10.7,-11.2

# From PubChem BioAssay
